ChEMBL document CHEMBL4251649, “Discovery and optimization of phthalazinone derivatives as a new class of potent dengue virus inhibitors” (Eur J Med Chem, 2018)

Key:
[1] = Selectivity index, CC50 for human HuH7 cells to IC50 for DENV2 D2Y98P; type: toxicity; settings: read-out: Ratio CC50/IC50
Outline: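 SI is calculated as CC50 (MTT cytotoxicity in Huh7) divided by IC50 (qRT-PCR of DENV-2 D2Y98P supernatant RNA, Huh7, MOI 2, 48 h).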

dengue virus type 2 = assay: Antiviral activity against DENV2 D2Y98P infected in human HuH7 cells assessed as inhibition of viral RNA replication incubated for 48 hrs by qRT-PCR method; type: functional, organism-based; settings: Huh-7, 48 h
Outline: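 Huh7 cells (4×10^4/well, 2% FBS DMEM, overnight) infected with DENV-2 D2Y98P at MOI 2 for 2 h, washed, then given compound in fresh medium; after 48 h the supernatant viral genomic RNA was extracted and quantified by one-step qRT-PCR; IC50 and IC90 were taken as 50% and 90% inhibition of RNA replication.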

[2] = Cytotoxicity against human HuH7 cells assessed as reduction in cell viability after 48 hrs by MTT assay; type: cell-based, Huh-7
Outline: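 The Huh7 cells were seeded and treated with compound in the same way as the antiviral assay, and viability was read by MTT reduction. CC50 is the compound concentration that lowered the readout to half of the no-compound control.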

[3] = Tmax in CD-1 mouse at 10 mg/kg, po; type: ADME, organism-based; settings: in vivo
Outline: (§1)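 Male CD-1 mice (18–22 g, n=3/group), fasted 12 h and fed 2 h after dosing, received 10 mg/kg orally. Femoral-vein blood (EDTA) was drawn at 0.25, 0.5, 1, 2, 4, 8 and 24 h. Plasma was mixed with methanol:acetonitrile (1:1) and stored at -20°C. Parameters came from non-compartmental analysis.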

[4] = Oral bioavailability in CD-1 mouse at 10 mg/kg; type: ADME, organism-based; settings: in vivo; outline: as §1
Mus musculus [5] = assay: Plasma clearance in CD-1 mouse at 2 mg/kg, iv; type: ADME, organism-based; settings: in vivo
Outline: (§2)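 Male CD-1 mice (18–22 g, n=3/group), fasted 12 h, were given 2 mg/kg IV. Femoral-vein blood (EDTA) was collected at 3 min, 0.25, 0.75, 2, 4, 8 and 24 h. Plasma was mixed with methanol:acetonitrile (1:1), stored at -20°C, and analysed by non-compartmental methods.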

[6] = AUClast in CD-1 mouse at 10 mg/kg, po; type: ADME, organism-based; set-up: dose 10 mg/kg, time 0 - last, route oral; settings: in vivo; outline: as §1
Mus musculus [7] = assay: Volume of distribution at steady state in CD-1 mouse at 2 mg/kg, iv; type: ADME, organism-based; settings: in vivo; outline: as §2
[8] = Cmax in CD-1 mouse at 10 mg/kg, po; type: ADME, organism-based; set-up: dose 10 mg/kg, route oral; settings: in vivo; outline: as §1
Mus musculus [9] = assay: Half life in CD-1 mouse at 2 mg/kg, iv; type: ADME, organism-based; settings: in vivo; outline: as §2
[10] = Half life in CD-1 mouse at 10 mg/kg, po; type: ADME, organism-based; settings: in vivo; outline: as §1
Mus musculus [11] = assay: AUClast in CD-1 mouse at 2 mg/kg, iv; type: ADME, organism-based; set-up: dose 2 mg/kg, time 0 - last, route intravenous; settings: in vivo; outline: as §2

IC50 (dengue virus type 2) | IC90 (dengue virus type 2) | Compound | selectivity ratio [1] | CC50 at 48 h [2] | also measured
0.7 µM | 7.07 µM | CN(C)CCCCOC(=O)Nc1ccc(Cn2nc(-c3ccc(C#N)cc3)c3ccccc3c2=O)cc1 | 52.8 | 37 µM | 
6.32 µM | 30.2 µM | CN(C)CCCCOC(=O)Nc1ccc(Cn2nc(-c3cccnc3)c3ccccc3c2=O)cc1 | 10.7 | 68 µM | 
6.53 µM | 43.3 µM | CN(C)CCCCOC(=O)Nc1ccc(Cn2nc(-c3cnn(C)c3)c3ccccc3c2=O)cc1 | 8.5 | 55.9 µM | 
1.32 µM | 8.79 µM | CN(C)CCCCOC(=O)Nc1ccc(Cn2nc(-c3ccccc3F)c3ccccc3c2=O)cc1 | 39.8 | 52.5 µM | 
5.52 µM | 12.4 µM | CN(C)CCCCOC(=O)Nc1ccc(Cn2nc(-c3ccccc3C#N)c3ccccc3c2=O)cc1 | 16.4 | 90.7 µM | 
1.72 µM | 5.09 µM | CN(C)CCCCOC(=O)Nc1ccc(Cn2nc(-c3cccc(C#N)c3)c3ccccc3c2=O)cc1 | 10 | 17.2 µM | 
1.94 µM | 5.88 µM | COc1ccc(-c2nn(Cc3ccc(NC(=O)OCCCCN(C)C)cc3)c(=O)c3ccccc23)cc1 | 10.5 | 20.3 µM | 
2.68 µM | 6.09 µM | CN(C)CCCCOC(=O)Nc1ccc(Cn2nc(-c3ccccc3)c3ccccc3c2=O)cc1 | 5.99 | 16 µM | 
22.9 µM | 40.9 µM | CN(C)CCCCOC(=O)Nc1ccc(Cn2nc(-c3ccncc3)c3ccccc3c2=O)cc1 | 2.7 | 62.7 µM | 
0.13 µM | 1.15 µM | CN(C)CCCCOC(=O)Nc1ccc(Cn2nc(-c3cccc(C(F)(F)F)c3)c3ccccc3c2=O)cc1 | 89.2 | 11.6 µM | Tmax [3]: 8 h; bioavailability [4]: 34.9%; CL (Mus musculus [5]): 0.833 mL/min/kg; AUC(0-t) [6]: 883 ng·h/mL; Vdss (Mus musculus [7]): 17.137 L/kg; Cmax [8]: 94.5 ng/mL; t1/2 (Mus musculus [9]): 4.33 h; half-life [10]: 2.91 h; AUClast (Mus musculus [11]): 505 ng·h/mL
1.4 µM | 5.44 µM | COc1ccccc1-c1nn(Cc2ccc(NC(=O)OCCCCN(C)C)cc2)c(=O)c2ccccc12 | 32 | 44.8 µM | 
0.62 µM | 4.27 µM | CN(C)CCCCOC(=O)Nc1ccc(Cn2nc(-c3ccc(F)cc3)c3ccccc3c2=O)cc1 | 30.7 | 19 µM | 
0.34 µM | 1.58 µM | COc1cccc(-c2nn(Cc3ccc(NC(=O)OCCCCN(C)C)cc3)c(=O)c3ccccc23)c1 | 51.8 | 17.6 µM | 
1.51 µM | 8.24 µM | CN(C)CCCCOC(=O)Nc1ccc(Cn2nc(-c3cccc(F)c3)c3ccccc3c2=O)cc1 | 24.7 | 37.4 µM | 

Second part, the molecule before the results:

Compound | IC50 (dengue virus type 2) | IC90 (dengue virus type 2) | selectivity ratio [1] | CC50 at 48 h [2] | also measured
CN(C)CCCCOC(=O)Nc1ccc(-n2nc(-c3ccc(F)cc3)c3ccccc3c2=O)cc1 | 1.34 µM | 12.6 µM | 16.2 | 21.8 µM | 
CN(C)CCCCOC(=O)Nc1ccc(Cn2nc(-c3ccccc3C(F)(F)F)c3ccccc3c2=O)cc1 | 1.99 µM | 3.37 µM | 18 | 35.7 µM | 
CN(C)CCCCOC(=O)Nc1ccccc1Cn1nc(-c2ccc(F)cc2)c2ccccc2c1=O | 2.83 µM | 13.2 µM | 17.1 | 48.5 µM | 
CN(C)CCCC(=O)Nc1ccc(Cn2nc(-c3ccc(F)cc3)c3ccccc3c2=O)cc1 | 1 µM | 8.42 µM | 38.2 | 38.2 µM | 
CN(C)CCCCOC(=O)Nc1ccc(Cn2nc(-c3ccc(C(F)(F)F)cc3)c3ccccc3c2=O)cc1 | 1.47 µM | 6.61 µM | 2.3 | 3.36 µM | 
CN(C)CCCCOC(=O)Nc1cccc(Cn2nc(-c3ccc(F)cc3)c3ccccc3c2=O)c1 | 0.64 µM | 4.65 µM | 13.3 | 8.51 µM | 
CN(C)CCCCNC(=O)Nc1ccc(Cn2nc(-c3ccc(F)cc3)c3ccccc3c2=O)cc1 |  |  | 10.7 | 46.6 µM | 
CCCCOC(=O)Nc1ccc(Cn2nc(-c3ccc(F)cc3)c3ccccc3c2=O)cc1 |  |  | 14.3 | 19.5 µM | 
CC(c1ccc(NC(=O)OCCCCN(C)C)cc1)n1nc(-c2ccc(F)cc2)c2ccccc2c1=O (stereo not given) | 1.27 µM | 5.57 µM | 11.9 | 15.2 µM | 
Nc1ccc(Cn2nc(-c3ccc(F)cc3)c3ccccc3c2=O)cc1 | 20 µM | > 80 µM | > 4 | > 80 µM | 
CN(C)CCCCOC(=O)Nc1ccc(Cn2nc(-c3cncnc3)c3ccccc3c2=O)cc1 | 0.6 µM | 62.4 µM | 109 | 65.3 µM | 
